According to ChEMBL document CHEMBL3112583, “Modular construction of quaternary hemiaminal-based inhibitor candidates and their in cellulo assessment with HIV-1 protease” (Bioorg Med Chem, 2013):
Calls of active or inactive are those of the source. No cut-off for these calls is given here.

Tests used:
MDR1 (ABCB1, P-gp) [1] = target: T1, MDR1 (ABCB1, P-gp) (Homo sapiens, UniProt P08183); assay: Inhibition of MDR1 (unknown origin) expressed in mouse NIH/3T3 cells assessed as inhibition of mitoxatrone efflux at 2 uM after 1 hr by FACS analysis; format: cell-based; details: NIH/3T3 cells expressing MDR1, probe mitoxantrone (printed: mitoxatrone)
T1 sequence (P08183 whole entry): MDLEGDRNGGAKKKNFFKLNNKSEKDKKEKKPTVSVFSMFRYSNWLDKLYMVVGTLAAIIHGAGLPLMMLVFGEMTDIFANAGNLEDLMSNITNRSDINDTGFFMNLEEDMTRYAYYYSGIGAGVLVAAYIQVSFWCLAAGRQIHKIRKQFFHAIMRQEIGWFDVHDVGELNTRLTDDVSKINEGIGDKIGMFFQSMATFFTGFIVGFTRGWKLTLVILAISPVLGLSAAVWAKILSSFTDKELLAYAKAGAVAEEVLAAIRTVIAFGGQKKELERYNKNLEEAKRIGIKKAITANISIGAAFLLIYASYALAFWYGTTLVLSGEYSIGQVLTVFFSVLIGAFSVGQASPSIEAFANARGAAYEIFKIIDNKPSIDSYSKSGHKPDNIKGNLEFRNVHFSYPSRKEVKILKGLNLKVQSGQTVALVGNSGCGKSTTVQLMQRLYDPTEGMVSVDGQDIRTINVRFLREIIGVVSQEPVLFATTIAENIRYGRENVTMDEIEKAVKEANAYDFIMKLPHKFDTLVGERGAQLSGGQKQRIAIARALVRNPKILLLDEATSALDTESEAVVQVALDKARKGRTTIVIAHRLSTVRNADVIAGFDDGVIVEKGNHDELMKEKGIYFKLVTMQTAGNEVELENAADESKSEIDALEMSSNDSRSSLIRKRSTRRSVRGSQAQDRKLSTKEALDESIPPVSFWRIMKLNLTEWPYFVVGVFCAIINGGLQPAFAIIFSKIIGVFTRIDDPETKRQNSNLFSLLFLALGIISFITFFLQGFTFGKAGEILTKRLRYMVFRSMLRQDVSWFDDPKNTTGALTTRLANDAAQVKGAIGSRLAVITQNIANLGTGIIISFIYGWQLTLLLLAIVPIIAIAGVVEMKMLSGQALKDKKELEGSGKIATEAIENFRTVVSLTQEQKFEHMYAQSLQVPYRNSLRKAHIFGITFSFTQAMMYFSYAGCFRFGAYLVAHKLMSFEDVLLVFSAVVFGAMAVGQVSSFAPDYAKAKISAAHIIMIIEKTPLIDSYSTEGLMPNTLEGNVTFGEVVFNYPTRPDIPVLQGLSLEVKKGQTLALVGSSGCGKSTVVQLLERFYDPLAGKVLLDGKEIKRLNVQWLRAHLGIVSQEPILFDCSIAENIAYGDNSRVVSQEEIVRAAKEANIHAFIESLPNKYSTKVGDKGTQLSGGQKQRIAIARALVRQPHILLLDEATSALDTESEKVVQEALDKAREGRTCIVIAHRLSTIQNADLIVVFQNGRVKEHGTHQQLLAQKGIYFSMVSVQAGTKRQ

BCRP (ABCG2) [2] = target: T2, BCRP (ABCG2) (Homo sapiens, UniProt Q9UNQ0); assay: Inhibition of BCRP (unknown origin) expressed in mouse NIH/3T3 cells assessed as inhibition of mitoxatrone efflux at 10 uM after 1 hr by FACS analysis; format: cell-based, NIH3T3; details: NIH/3T3 cells expressing BCRP, probe mitoxantrone (printed: mitoxatrone)
T2 sequence (Q9UNQ0 whole entry): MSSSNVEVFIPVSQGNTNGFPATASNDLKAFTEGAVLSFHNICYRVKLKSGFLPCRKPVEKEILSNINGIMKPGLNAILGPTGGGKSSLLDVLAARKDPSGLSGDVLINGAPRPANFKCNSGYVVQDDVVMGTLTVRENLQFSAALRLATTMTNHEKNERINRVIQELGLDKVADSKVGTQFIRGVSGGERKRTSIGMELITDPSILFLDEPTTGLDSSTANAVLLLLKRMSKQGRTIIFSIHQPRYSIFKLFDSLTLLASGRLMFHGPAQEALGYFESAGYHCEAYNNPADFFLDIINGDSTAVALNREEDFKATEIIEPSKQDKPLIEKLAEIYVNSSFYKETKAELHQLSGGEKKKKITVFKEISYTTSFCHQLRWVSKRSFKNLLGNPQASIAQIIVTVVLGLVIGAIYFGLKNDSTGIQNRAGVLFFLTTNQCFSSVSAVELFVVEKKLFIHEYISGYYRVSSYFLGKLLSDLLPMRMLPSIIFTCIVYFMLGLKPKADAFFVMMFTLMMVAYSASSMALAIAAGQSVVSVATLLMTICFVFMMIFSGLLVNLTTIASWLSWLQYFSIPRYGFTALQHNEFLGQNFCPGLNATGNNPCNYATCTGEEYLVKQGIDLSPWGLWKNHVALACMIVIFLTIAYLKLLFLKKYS

BCRP (ABCG2) [3] = target: T2, BCRP (ABCG2); assay: Inhibition of BCRP (unknown origin) expressed in mouse NIH/3T3 cells assessed as inhibition of mitoxatrone efflux at 2 uM after 1 hr by FACS analysis; format: cell-based, NIH3T3; details: NIH/3T3 cells expressing BCRP, probe mitoxantrone (printed: mitoxatrone)
MDR1 (ABCB1, P-gp) [4] = target: T1, MDR1 (ABCB1, P-gp); assay: Inhibition of MDR1 (unknown origin) expressed in mouse NIH/3T3 cells assessed as inhibition of mitoxatrone efflux at 10 uM after 1 hr by FACS analysis; format: cell-based, NIH3T3; details: NIH/3T3 cells expressing MDR1, probe mitoxantrone (printed: mitoxatrone)
[5] = Cytotoxicity against mouse NIH/3T3 cells expressing pgp assessed as cell survival at >30 to 50 uM after 72 hrs by MTT assay; format: ADME, cell-based, NIH3T3; details: NIH/3T3 cells expressing P-gp
Protease [6] = target: T3, Protease (Human immunodeficiency virus 1, UniProt Q9YQ12); assay: Inhibition of HIV-1 recombinant protease using DABCYL-GABA-Ser-Asn-Tyr-Pro-Ile-Val-Gln-EDANS as substrate incubated for 30 mins prior to substrate addition by Dixon plot analysis
T3 sequence (Q9YQ12 whole entry): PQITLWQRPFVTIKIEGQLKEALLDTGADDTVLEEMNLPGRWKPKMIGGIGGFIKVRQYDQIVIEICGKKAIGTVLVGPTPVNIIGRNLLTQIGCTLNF

Protease [7] = target: T3, Protease; assay: Inhibition of HIV-1 recombinant protease using DABCYL-GABA-Ser-Asn-Tyr-Pro-Ile-Val-Gln-EDANS as substrate incubated for 30 mins prior to substrate addition by Hanes plot analysis
Protease [8] = target: T3, Protease; assay: Inhibition of HIV-1 recombinant protease using DABCYL-GABA-Ser-Asn-Tyr-Pro-Ile-Val-Gln-EDANS as substrate incubated for 30 mins prior to substrate addition by Lineweaver-Burk plot analysis
[9] = target: Protease (Human immunodeficiency virus 1) (UniProt Q9YQ12); assay: Inhibition of HIV-1 protease in human T cells assessed as increase in eGFP expression at >20 uM after 24 hrs by flow cytometry; format: cell-based; details: T-cell
Sequence of Protease (Human immunodeficiency virus 1) (Q9YQ12 as listed by the source): as the sequence (Q9YQ12 whole entry) above
Procedure, shortened: (§1)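 SupT1 T cells carry an HIV-1 protease–Gal4 fusion under a tetracycline-inducible promoter and a Gal4-responsive eGFP reporter. They were kept in RPMI 1640 with 10% FBS and 1% penicillin/streptomycin at 37 °C in 5% CO₂. Cells were grown 24 h with 1–100 µM compound, with indinavir (0.0001–10 µM) as reference, then induced with […] doxycycline. eGFP was read 48 h later by flow cytometry (ex 488/em 530 nm).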

[10] = Cytotoxicity against human HEK293 cells assessed as cell survival after 72 hrs by MTT assay
[11] = Cytotoxicity against mouse NIH/3T3 cells assessed as cell survival after 72 hrs by MTT assay
[12] = Cytotoxicity against human HEK293 cells expressing BCRP assessed as cell survival after 72 hrs by MTT assay
HEK293 [13] = assay: Cytotoxicity against human HEK293 cells assessed as cell survival after 72 hrs by MTT assay; format: cell-based; details: hek293, 72 h
Procedure, shortened: (§2)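 HEK293 cells stably transfected with BCRP, or with empty vector (HEK293-pcDNA3) as parental control, kept in high-glucose DMEM with 10% FBS, 1% penicillin/streptomycin and 0.75 mg/mL G418, at 37 °C in humidified 5% CO₂. Cells were exposed for 72 h to increasing compound concentrations, and survival was read by MTT colorimetric assay. IC50 is the mean ± sd of at least three independent experiments.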

HEK293 [14] = assay: Cytotoxicity against human HEK293 cells expressing BCRP assessed as cell survival after 72 hrs by MTT assay; format: ADME, cell-based; details: hek293, 72 h; procedure, shortened: as §2
[15] = Cytotoxicity against mouse NIH/3T3 cells assessed as cell survival after 72 hrs by MTT assay; format: cell-based, NIH3T3
NIH3T3 = assay: (§3) Cytotoxicity against mouse NIH/3T3 cells expressing pgp assessed as cell survival after 72 hrs by MTT assay; format: ADME, cell-based; details: nih3t3, 72 h
[16] = target: Protease (Human immunodeficiency virus 1) (UniProt Q9YQ12); assay: Inhibition of HIV-1 protease in human T cells assessed as increase in eGFP expression at 1 to 100 uM after 24 hrs by flow cytometry; format: cell-based; details: T-cell; procedure, shortened: as §1
[17] = target: Protease (Human immunodeficiency virus 1) (UniProt Q9YQ12); assay: Inhibition of HIV-1 protease in human T cells assessed as increase in eGFP expression at 0.1 uM after 24 hrs by flow cytometry; format: cell-based; details: T-cell
[18] = as §3; format: ADME, cell-based, NIH3T3; details: NIH/3T3 cells expressing P-gp
[19] = Cytotoxicity against human HEK293 cells assessed as cell survival after 72 hrs by MTT assay; remark: listed apart in the source
[20] = Cytotoxicity against mouse NIH/3T3 cells assessed as cell survival after 72 hrs by MTT assay; remark: listed apart in the source
[21] = Cytotoxicity against human HEK293 cells expressing BCRP assessed as cell survival after 72 hrs by MTT assay; remark: listed apart in the source
[22] = Cytotoxicity against mouse NIH/3T3 cells expressing pgp assessed as cell survival after 72 hrs by MTT assay; details: NIH/3T3 cells expressing P-gp

SMILES | inhibition at 1 h, 2 µM (MDR1 (ABCB1, P-gp) [1]) [%] | inhibition at 1 h, 10 µM (BCRP (ABCG2) [2]) [%] | inhibition at 1 h, 2 µM (BCRP (ABCG2) [3]) [%] | inhibition at 1 h, 10 µM (MDR1 (ABCB1, P-gp) [4]) [%] | IC50 at 72 h [5] [µM] | Ki (Protease [6]) [µM] | Ki (Protease [7]) [µM] | Ki (Protease [8]) [µM] | inhibition [9] | IC50 at 72 h [10] [µM] | IC50 at 72 h [11] [µM] | IC50 at 72 h [12] [µM] | inhibition [16] | further results
COc1cc2c(cc1OC)CN(CCc1ccc(NC(=O)c3cccc4c(=O)c5cccc(OC)c5[nH]c34)cc1)CC2 | 110 |  |  |  |  |  |  |  |  |  |  |  |  | 
O=C[C@H](Cc1ccccc1)NC(=O)N(Cc1ccccc1)N1CCCCC1 | 5.5 | 0.3 | 0.2 | 6.4 | 48.6 | 292 | 257 | 172 | Active | 37.6 | 42.6 | 34.8 |  | 
O=C[C@H](Cc1ccccc1)NC(=O)N(Cc1ccccc1)N1CCOCC1 | 7.1 | 3.3 | 0.2 | 11.5 |  | 996 | 366 | 317 |  |  |  |  | inactive | Activity (HEK293 [13]): Not Active; Activity (HEK293 [14]): Not Active; IC50 at 72 h [15]: 79.8 µM; Activity (NIH3T3): Not Active
COc1cccc(CN(C(=O)N[C@H](C=O)Cc2ccccc2)N2CCCCC2)c1 | 7.7 | 8.1 | 0.9 | 22.7 | 46.8 | 334 | 410 | 320 | Active | 42.6 | 39.4 | 37.2 |  | 
O=C[C@H](Cc1ccc(O)cc1)NC(=O)N(Cc1ccccc1)N1CCCCC1 | 1.1 | 2.5 | 0.9 | 3 | 71.2 | 306 | 342 | 395 |  | 52.4 | 58.6 | 47.9 | inactive | 
O=C[C@H](Cc1ccccc1)NC(=O)N(Cc1cccc(O)c1)N1CCCCC1 | 4.6 | 8.4 | 2.5 | 4.8 | 43.5 | 144 | 242 | 272 | Active | 35.3 | 42.1 | 23.1 |  | 
CC(C)(C)NC(=O)[C@@H]1CN(Cc2cccnc2)CCN1C[C@@H](O)C[C@@H](Cc1ccccc1)C(=O)N[C@H]1c2ccccc2C[C@H]1O |  |  |  |  |  |  |  |  |  |  |  |  |  | inhibition [17]: Active
CN(C)N(Cc1ccccc1)C(=O)N[C@H](C=O)Cc1ccccc1 | 2.3 | 8.1 | 0.2 | 8.1 | 100 | 492 | 406 | 528 |  | 56.3 | 68.8 | 57.2 | inactive | 
CC(C)(C)NC(=O)[C@@H]1C[C@@H]2CCCC[C@@H]2CN1C[C@@H](O)[C@H](Cc1ccccc1)NC(=O)[C@H](CC(N)=O)NC(=O)c1ccc2ccccc2n1 |  |  |  |  |  |  |  |  |  |  |  |  |  | Activity (HEK293 [13]): Not Active; Activity (HEK293 [14]): Not Active; IC50 at 72 h [15]: 37 µM; IC50 at 72 h [18]: 49 µM
O=C[C@H](Cc1ccccc1)N(Cc1ccccc1)C(=O)N(Cc1ccccc1)N1CCCCC1 | 1.8 | 8.8 | 1.8 | 15 |  | 993 | 1120 | 463 |  |  |  |  | inactive | IC50 at 72 h [19]: 17.6 µM; IC50 at 72 h [20]: 11.2 µM; IC50 at 72 h [21]: 12.8 µM; IC50 at 72 h [22]: 12.8 µM
